Data: ChEMBL document CHEMBL2390871, “Exploring the anticancer potential of pyrazolo[1,2-a]benzo[1,2,3,4]tetrazin-3-one derivatives: the effect on apoptosis induction, cell cycle and proliferation” (Eur J Med Chem, 2013)
Calls of active or inactive are those of the source. No cut-off for these calls is given here.

Legend:
COLO 205 = experiment: Cytotoxicity against human COLO205 cells assessed as growth at 10 uM after 48 hrs by sulforhodamine B assay; format: functional; details: COLO 205, 48 h, read-out: Activity
Summary of the method: (§1)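 NCI-60 one-dose screen at 10 µM. Cells in RPMI 1640 with 5% FBS and 2 mM L-glutamine were plated at 5000–40,000/well and preincubated 24 h. Drug was then applied for 48 h at 37 °C, 5% CO₂. Adherent cells were fixed with cold TCA (10% final) and stained with SRB. Growth % is relative to the no-drug control and the time-zero cell number; negative values indicate lethality.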

T47D = experiment: Cytotoxicity against human T47D cells assessed as growth at 10 uM after 48 hrs by sulforhodamine B assay; format: functional; details: read-out: Activity; summary of the method: as §1
Caco-2 = experiment: Cytotoxicity against human Caco2 cells after overnight incubation by MTT assay; format: functional, cell-based
Summary of the method: (§2)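 MTT (5 mg/ml) was added for 3 h at 37 °C, formazan dissolved in DMSO, and absorbance read at 540 nm. Viability is relative to untreated cells (100%), fitted to a four-parameter Hill equation. IC50 is 50% formazan formation versus drug-free control. Triplicates, at least three independent experiments.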

HOP-92 = experiment: Cytotoxicity against human HOP92 cells assessed as growth at 10 uM after 48 hrs by sulforhodamine B assay; format: functional; details: HOP-92, 48 h, read-out: Activity; summary of the method: as §1
UO-31 = experiment: Cytotoxicity against human UO31 cells assessed as growth at 10 uM after 48 hrs by sulforhodamine B assay; format: functional; details: UO-31, 48 h, read-out: Activity; summary of the method: as §1
NCI-H522 = experiment: Cytotoxicity against human NCI-H522 cells assessed as growth at 10 uM after 48 hrs by sulforhodamine B assay; format: functional; details: NCI-H522, 48 h, read-out: Activity; summary of the method: as §1
HeLa [1] = experiment: Cytotoxicity against human HeLa cells after overnight incubation by MTT assay; format: functional, cell-based; summary of the method: as §2
CCRF-CEM = experiment: Cytotoxicity against human CCRF-CEM cells assessed as growth at 10 uM after 48 hrs by sulforhodamine B assay; format: functional; details: read-out: Activity; summary of the method: as §1
HeLa [2] = experiment: Induction of mitochondrial membrane depolarization in human HeLa cells at < 10 uM after overnight incubation by FACS analysis; format: functional, cell-based
Summary of the method: (§3)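 HeLa cells (175,000/well) were incubated overnight with serial drug concentrations. They were washed with PBS, incubated 30 min at 37 °C in Krebs Ringer buffered saline, detached, and collected in buffer with 1% FCS. At least 2 × 10⁴ cells were analysed by flow cytometry, with the TMRM signal read on FL2. Depolarization was gated on cells treated overnight with staurosporine as positive control, and the untreated-cell signal was subtracted. Triplicates, replicated twice.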

MCF7 = experiment: Cytotoxicity against human MCF7 cells after overnight incubation by MTT assay; format: functional, cell-based; summary of the method: as §2
NCI-H292 = experiment: Cytotoxicity against human NCI-H292 cells after overnight incubation by MTT assay; format: functional, cell-based; summary of the method: as §2
SK-MEL-2 = experiment: Cytotoxicity against human SK-MEL-2 cells assessed as growth at 10 uM after 48 hrs by sulforhodamine B assay; format: functional; details: SK-MEL-2, 48 h, read-out: Activity; summary of the method: as §1
SW-620 = experiment: Cytotoxicity against human SW620 cells assessed as growth at 10 uM after 48 hrs by sulforhodamine B assay; format: functional; details: SW-620, 48 h, read-out: Activity; summary of the method: as §1
[3] = Cytotoxicity against human 16HBE cells after overnight incubation by MTT assay; format: functional, cell-based; details: 16HBE14o-; summary of the method: as §2
[4] = Cytotoxicity against human LAN5 cells after overnight incubation by MTT assay; format: functional, cell-based; details: LA-N-5; summary of the method: as §2
PC-3 = experiment: Cytotoxicity against human PC3 cells assessed as growth at 10 uM after 48 hrs by sulforhodamine B assay; format: functional; details: PC-3, 48 h, read-out: Activity; summary of the method: as §1
SNB-75 = experiment: Cytotoxicity against human SNB75 cells assessed as growth at 10 uM after 48 hrs by sulforhodamine B assay; format: functional; details: SNB-75, 48 h, read-out: Activity; summary of the method: as §1
MOLT-4 = experiment: Cytotoxicity against human MOLT4 cells assessed as growth at 10 uM after 48 hrs by sulforhodamine B assay; format: functional; details: MOLT-4, 48 h, read-out: Activity; summary of the method: as §1
HeLa [5] = experiment: Cell cycle arrest in human HeLa cells assessed as accumulation at sub-G0/G1 phase at 50 uM after 72 hrs by propidium iodide staining-based FACS analysis; format: functional
Summary of the method: (§4)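 HeLa cells (1 × 10⁶) exposed 72 h to 5, 10, 25 or 50 µM of each compound. Cells were washed, trypsinized, fixed in chilled 70% ethanol on ice for more than 2 h, and stained with propidium iodide for 15 min at 37 °C in the dark. Cell-cycle phase distribution was read by flow cytometry against untreated control cells.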

HeLa [6] = experiment: Cell cycle arrest in human HeLa cells assessed as accumulation at S phase at 50 uM after 72 hrs by propidium iodide staining-based FACS analysis; format: functional; summary of the method: as §4
HeLa [7] = experiment: Induction of mitochondrial membrane depolarization in human HeLa cells after overnight incubation by FACS analysis; format: functional, cell-based; summary of the method: as §3
HeLa [8] = experiment: Induction of mitochondrial membrane depolarization in human HeLa cells at 3 to 8 uM after overnight incubation by FACS analysis; format: functional, cell-based; summary of the method: as §3
HeLa [9] = experiment: Cell cycle arrest in human HeLa cells assessed as accumulation at G1 phase at 5 to 50 uM after 72 hrs by propidium iodide staining-based FACS analysis; format: functional; summary of the method: as §4
HeLa [10] = experiment: Induction of mitochondrial membrane depolarization in human HeLa cells at 1 uM after overnight incubation by FACS analysis; format: functional, cell-based; summary of the method: as §3
HeLa [11] = experiment: Cell cycle arrest in human HeLa cells assessed as accumulation at sub-G0/G1 phase at 5 to 50 uM after 72 hrs by propidium iodide staining-based FACS analysis; format: functional; summary of the method: as §4
HeLa [12] = experiment: Induction of mitochondrial membrane depolarization in human HeLa cells at 3 to 4 uM after overnight incubation by FACS analysis; format: functional, cell-based; summary of the method: as §3
IGROV-1 = experiment: Cytotoxicity against human IGROV1 cells assessed as growth at 10 uM after 48 hrs by sulforhodamine B assay; format: functional; details: IGROV-1, 48 h, read-out: Activity; summary of the method: as §1

Structure (SMILES)	growth at 10 µM (COLO 205) [%]	growth at 10 µM (T47D) [%]	IC50 (Caco-2) [µM]	growth at 10 µM (HOP-92) [%]	growth at 10 µM (UO-31) [%]	growth at 10 µM (NCI-H522) [%]	IC50 (HeLa [1]) [µM]	growth at 10 µM (CCRF-CEM) [%]	IC50 (MCF7) [µM]	IC50 (NCI-H292) [µM]	growth at 10 µM (SK-MEL-2) [%]	growth at 10 µM (SW-620) [%]	IC50 [3] [µM]	IC50 [4] [µM]	growth at 10 µM (PC-3) [%]	growth at 10 µM (SNB-75) [%]	growth at 10 µM (MOLT-4) [%]	further results
Cc1cc(=O)n2nnc3cc(C#N)ccc3n12	104	91	37.1	103	105	97	27	100	35.9	43.6	99	110	46.7	28.2	101	96	95	Activity (HeLa [2]): Active
Cc1cc(=O)n2nnc3cc(Cl)c(Cl)cc3n12	-64	76	25.7	101	81	54	14.8	23	13.9	28.2	102	23	13.5	25.7	94	96	59	Activity (HeLa [5]): 25.4%; Activity (HeLa [6]): 19.4%; EC50 (HeLa [7]): 3 µM
Cc1cc(=O)n2nnc3ccc(Cl)cc3n12			34.6				15.8		29.5	25.1			27.5	48.9				
Cc1ccc2c(c1)nnn1c(=O)cc(C)n21			50.2				15.4		42.6	25.1			36.3	93.3				Activity (HeLa [8]): Active
Cc1cc(=O)n2nnc3cc(Cl)ccc3n12			24				14.8		20.5	23.4			17.7	31.6				EC50 (HeLa [7]): 5 µM
Cc1cc(=O)n2nnc3cc(C(F)(F)F)ccc3n12	108	115	> 100	94	84	97	> 100	103	> 100	> 100	99	118	30.9	15.1	101	116	91	Activity (HeLa [9]): -12%; Activity (HeLa [10]): Active; Activity (HeLa [11]): 7.2%
Cc1cc2nnn3c(=O)cc(C)n3c2cc1C	66	97	46.8	93	84	97	13.2	19	46.7	23.4	96	94	38.9	95.5	100	89	82	Activity (HeLa [5]): 18%; Activity (HeLa [6]): 10%; Activity (HeLa [12]): Active; growth at 10 µM (IGROV-1): 91%
